# Bioassay records: PubChem BioAssay, several laboratories
# M1 ag: M1 muscarinic receptor agonists, primary screen, CHO-M1 cells, Fluo-4 calcium, agonist mode. Muscarinic acetylcholine receptor M1. Fluo-4 calcium fluorescence; hits give high values. B-score at 10 µM. hit rate 3% among 64,000;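 active means fluorescence rise, raw or as B-score row- and column-corrected plate score, outside the 99.7% band of its plate's samples, either direction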
# S1P1 ag pot: S1P1 agonists and agonism potentiators, primary screen, cell-based, primary and confirmation screens, CRE-bla reporter; Sphingosine 1-phosphate receptor 1 (Homo sapiens), P21453; S1P1 CRE-bla cells, forskolin, beta-lactamase FRET, potentiator mode; S1P1 agonist co-added at EC20, 2 nM; 100% = saturating reference agonist, 0% = basal; activation, % at 9.5 µM; hit rate 0.57% among 56,000; AID 449, 2006;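 active means activation above a cutoff set at the mean activation of all tested compounds plus 3 SD, cut at about 54% in these data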;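 further: forskolin at 4 µM as EC80 and the EC20 agonist is SEW2871; 100% = SEW2871 at its EC100 plus forskolin at EC80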
# S1P3 ag: human S1P3 receptor agonists, primary screen, cell-based, primary and confirmation, NFAT-BLA reporter; AID 373, 2006; Sphingosine 1-phosphate receptor 3 (Homo sapiens), Q99500; S1P3 NFAT-BLA reporter cells, agonism, FRET ratio; relative to 1 µM S1P, basal subtracted; activation, % at 4.5 µM; hit rate 0.1% among 60,000;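 active means activation above the screen-wide mean plus 3 SD, cut at about 4.5% in these data, passing the limit was not always enough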
#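 Assay system: CHO cells stably expressing human S1P3, Gα16 and NFAT-β-lactamase reporter. Timing: overnight plating, 4 h compound 37 °C, 2 h substrate RT. Signal: β-lactamase FRET emission ratio 460/535 nm. Measure: percent activation versus median 1 µM S1P response, basal-subtracted, per plate. Repeats: primary screen single test, confirmation screen in triplicate.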
# D1 mod: D1 CRE-luciferase signal change, two-sided – cell-based, HEK293 D1, dopamine EC30, D1 allosteric modulator project, primary screen; D(1A) dopamine receptor (Homo sapiens), P21728; dopamine EC30 potentiation; actives deviate in either direction; B-score at 10 µM; hit rate 5.9% among 58,000;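 active means luminescence count or its row- and column-corrected plate score outside the 99.7% band of the plate's sample wells, on either side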
# M1 antag: antagonists of rat M1 muscarinic receptor; AID 628, 2007; CHO-M1 cells, Fluo-4 calcium, ACh EC80 antagonist mode; hits give low values; hit rate 3.4% among 64,000; Muscarinic acetylcholine receptor M1 (Rattus norvegicus), P08482; B-score at 10 µM;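 active means calcium fluorescence response, raw or row-and-column corrected B-score, differing from the plate sample mean either way at a set confidence level, mostly lower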
# M1 agonist conf: rat M1 muscarinic receptor agonists, confirmation, CHO-M1 cells, Fluo-4 calcium, duplicate retest; shares compounds with M1 ag; Fluo-4 calcium fluorescence, agonist mode; actives lie on both sides; fluorescence change (max-min) at 10 µM; hit rate 19% among 1,700; AID 1488, 2009;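 active means fluorescence change differs from the solvent-only DMSO control mean at a set confidence level in both duplicate runs; inconclusive means differs from solvent-only control mean in just one of two runs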;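 further: an EC20 dose of acetylcholine follows compound addition during the same imaging run; raw fluorescence intensity difference in instrument units with no normalization to controls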
# M4 agonist ctr: agonist activity at rat M4 receptor, confirmation, counter-screen for M1 allosteric modulator project, cell-based, agonist mode | shares compounds with M1 ag | CHO M4/Gqi5 cells, Fluo-4 calcium fluorescence; actives lie on both sides | fluorescence change (max-min) at 10 µM | hit rate 9% among 1,700 | AID 1741, 2009;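 active means fluorescence change differing from the plate's solvent-only control wells at 99.7% confidence in both duplicates, whether higher or lower; inconclusive means differs from solvent controls in only one of two duplicates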
# Target sequence (P08485 whole entry, looked up): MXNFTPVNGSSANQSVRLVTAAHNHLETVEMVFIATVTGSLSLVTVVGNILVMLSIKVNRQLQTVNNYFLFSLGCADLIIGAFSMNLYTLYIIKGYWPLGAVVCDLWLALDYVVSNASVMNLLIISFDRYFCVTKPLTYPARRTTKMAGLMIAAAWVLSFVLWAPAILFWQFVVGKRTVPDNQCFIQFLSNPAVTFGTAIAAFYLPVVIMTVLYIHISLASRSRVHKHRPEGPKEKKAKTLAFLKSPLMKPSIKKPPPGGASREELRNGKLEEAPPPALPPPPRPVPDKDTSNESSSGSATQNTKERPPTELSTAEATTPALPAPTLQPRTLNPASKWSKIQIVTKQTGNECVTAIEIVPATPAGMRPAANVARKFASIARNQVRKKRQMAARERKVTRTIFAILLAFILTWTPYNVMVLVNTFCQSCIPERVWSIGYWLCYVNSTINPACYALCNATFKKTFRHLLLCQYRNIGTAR
# D1 mod confirm: D1 receptor positive allosteric modulators, retest, confirmation, cell-based, HEK293 D1, CRE-luciferase, duplicate | hit rate 88% among 2,200 | shares compounds with D1 mod | dopamine EC30 potentiation; hits give high values | luminescence at 10 µM;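 active means luminescence in either of two replicates above the same-plate mean plus 3 SD of the low-dose dopamine control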
# D1 ag no DA: D1 receptor agonism without dopamine, confirmation, mechanism study for D1 allosteric modulator project, cell-based, HEK293 D1, CRE-luciferase, secondary assay 1 | luminescence at 10 µM | luminescence, no dopamine; hits give high values | shares compounds with D1 mod | AID 646, 2007 | hit rate 0.8% among 1,900; in the data active means luminescence above about 3900
# Isoprot counter: counter-screen for D1 modulators: isoproterenol response in HEK293 cells | HEK293 D1 CRE-luciferase, isoproterenol EC30 counter-screen | shares compounds with D1 mod | calls only at 10 µM | hit rate 63% among 2,200;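 active means luminescence in either replicate above plate mean of wells with a partly effective reference agonist dose plus 3 SD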;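 further: isoproterenol raises cAMP through native beta-adrenoceptor Gs so signal bypasses D1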
# An asterisk follows results filed as active; i = inactive; ? = inconclusive; / = no result given; + = active, no number. Most compounds without a hit are left out; they make up all but 11% or so of the library.
SMILES,M1 ag,S1P1 ag pot,S1P3 ag,D1 mod,M1 antag,M1 agonist conf,M4 agonist ctr,D1 mod confirm,D1 ag no DA,Isoprot counter
O=C1NCCCC1C(=O)N1CCN(C(=O)C2CCCNC2=O)CC1 (stereo not given),-0.39,15,-1,-0.5,0.13,/,/,/,/,/
OCCNc1nc(N2CCN(Cc3ccccc3)CC2)nc2ccccc12,0.12,-16,0,-1.1,-0.45,/,/,/,/,/
CCn1ncc(C2=NOC(C(=O)Nc3c(C)n(C)n(-c4ccccc4)c3=O)C2)c1C (stereo not given),-0.28,-11,1,0.38,0.35,/,/,/,/,/
CCNc1nc(NCC)n2c(SCc3ccc(F)cc3)nnc2n1,/,10,-2,/,/,/,/,/,/,/
CCCOc1nc2c(c(=O)n(C)c(=O)n2C)n1Cc1cccc2ccccc12,3.6*,/,/,-0.95,-0.7,?,-32,/,/,/
CCOc1ccc(CCNC(=O)c2oc3c(c2C)-c2[nH]ncc2CC3)cc1OCC,3.2*,-21,0,11*,-0.016,-23*,-74*,24696*,1620,+
CCN(CC)CCN1C(=O)C(=O)/C(=C(/O)c2c(C)[nH]c(C(=O)OC)c2C)C1c1ccco1 (stereo not given),-1.4,11,-6,-0.99,0.2,/,/,/,/,/
Nc1nc2n(n1)C(c1ccco1)CC(c1ccc(F)cc1)N2 (stereo not given),2.3*,-10,-1,7*,0.11,?,?,9024*,1664,i
Cc1ccc(S(=O)(=O)c2cc3c(=O)n4ccccc4nc3n(Cc3ccco3)c2=N)cc1C,5.9*,-13,-1,6*,-0.48,20,11,13264*,1500,+
CCOC(=O)c1c(N)sc(C(=O)N(C)C)c1C,0.078,-10,0,0.96,0.52,/,/,/,/,/
Cc1ccccc1Nc1nc(N)nc(CSc2nc3ccccc3c(=O)n2CCCO)n1,4.1*,-68,1,3*,0.15,?,-49,8640*,1664,+
Nc1c(C(=O)OCC2CCCO2)c2nc3ccccc3nc2n1-c1ccc2c(c1)OCCO2 (stereo not given),5.9*,-15,0,5.1*,-0.2,-12,?,5800,/,i
Cc1nnc(SCC(=O)NCc2ccc3c(c2)OCO3)[nH]c1=O,-0.11,-10,0,0.67,0.26,/,/,/,/,/
CCN(CC(=O)Nc1ccc2c(c1)OCCO2)c1nc(-c2cccnc2)nc2ccccc12,7.3*,-46,0,3.6*,-0.64,-28*,?,7472*,1256,+
COc1cccc(C(=O)SC2=NCCS2)c1,1.1,-15,0,-0.26,-0.75,/,/,/,/,/
Cc1cccc(-c2noc(CCCC(=O)Nc3cccnc3)n2)c1,-0.46,7,0,/,-0.0022,/,/,/,/,/
